Test results published in ChEMBL document CHEMBL4118275, “Synthesis of coumarin derivatives and their cytoprotective effects on t-BHP-induced oxidative damage in HepG2 cells” (Bioorg Med Chem Lett, 2018).
The source made the active and inactive calls. No cut-off for these calls is given here.

Columns and labels:
[1] = system: HepG2; experiment: Cytotoxicity against human HepG2 cells at 10 uM; type: cell-based; conditions: hepg2, 10 µM
[2] = system: HepG2; experiment: Cytoprotective activity against 100 uM t-BHP-induced oxidative stress in human HepG2 cells assessed as cell viability preincubated for 1 hr followed by t-BHP addition measured after 3 hrs by CCK-8 assay (reference value: 22%); type: functional
[3] = Antioxidant activity assessed as DPPH radical scavenging activity measured after 30 mins; type: functional
Outline: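 DPPH radical scavenging was measured, and activity is given as EC50 in μM.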

[4] = system: HepG2; experiment: Cytoprotective activity against 1 mM t-BHP-induced oxidative stress in human HepG2 cells assessed as cell viability preincubated for 1 hr followed by t-BHP addition measured after 3 hrs by CCK-8 assay; type: functional
[5] = system: HepG2; experiment: Cytoprotective activity against 100 uM t-BHP-induced cell damage in human HepG2 cells assessed as increase in mitochondrial membrane potential preincubated for 1 hr followed by t-BHP addition measured after 3 hrs by rhodamine 123 staining based fluorescence microscopy; type: functional
Outline: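 HepG2 cells were pretreated with sample, then exposed to 100 μM t-BHP and stained with Rhodamine 123. Mitochondrial membrane potential was judged from fluorescence microscopy images against untreated control and t-BHP-only cells.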

Row | EC50 [3] [nM] | SMILES | Activity [1] | Activity [2] | Activity [4] [%] | Activity [5]
1 |  | CC(C)(OC(=O)/C=C/c1ccc(O)cc1)C1Cc2cc3ccc(=O)oc3cc2O1 (stereo not given) | Non-Toxic | inactive |  | 
2 |  | CC1(C)Oc2cc3oc(=O)ccc3cc2CC1OC(=O)/C=C/c1ccc(O)cc1 (stereo not given) | Non-Toxic | inactive |  | 
3 |  | CC1(C)Oc2ccc3ccc(=O)oc3c2CC1OC(=O)/C=C/c1ccc(O)cc1 (stereo not given) | Non-Toxic | inactive |  | 
4 |  | CC(C)(O)C1Cc2c(ccc3ccc(=O)oc23)O1 (stereo not given) | Non-Toxic | inactive |  | 
5 |  | COc1cc(/C=C/C(=O)OC2Cc3c(ccc4ccc(=O)oc34)OC2(C)C)ccc1O (stereo not given) | Non-Toxic | inactive |  | 
6 |  | COc1ccc(/C=C/C(=O)OC2Cc3c(ccc4ccc(=O)oc34)OC2(C)C)cc1 (stereo not given) | Non-Toxic | inactive |  | 
7 |  | CC(C)(OC(=O)/C=C/c1ccc(O)cc1)C1Cc2c(ccc3ccc(=O)oc23)O1 (stereo not given) | Non-Toxic | inactive |  | 
8 |  | CC1(C)Oc2ccc3ccc(=O)oc3c2CC1OC(=O)/C=C/c1ccccc1 (stereo not given) | Non-Toxic | inactive |  | 
9 | 1500 | COC(=O)/C=C/c1ccc(O)c(O)c1 [METHYLCAFFEATE] |  | 31% |  | 
10 |  | CC1(C)Oc2cc3oc(=O)ccc3cc2CC1O (stereo not given) | Non-Toxic | inactive |  | 
11 |  | CC(C)(O)C1Cc2cc3ccc(=O)oc3cc2O1 (stereo not given) | Non-Toxic | inactive |  | 
12 |  | COc1cc(/C=C/C(=O)OC2Cc3c(ccc4ccc(=O)oc34)OC2(C)C)cc(OC)c1OC (stereo not given) | Non-Toxic | inactive |  | 
13 | 3060 | CC1(C)Oc2ccc3ccc(=O)oc3c2CC1OC(=O)/C=C/c1ccc(O)c(O)c1 (stereo not given) | Non-Toxic | 86% | 39 | Active
14 |  | CC1(C)Oc2ccc3ccc(=O)oc3c2CC1O (stereo not given) [LOMATIN] | Non-Toxic | inactive |  | 
15 |  | COc1ccc(/C=C/C(=O)OC2Cc3c(ccc4ccc(=O)oc34)OC2(C)C)cc1OC (stereo not given) | Non-Toxic | inactive |  | 

Row | SMILES | EC50 [3] [nM] | Activity [1] | Activity [2] | Activity [4] [%] | Activity [5]
16 | O=c1c(O)c(-c2ccc(O)c(O)c2)oc2cc(O)cc(O)c12 [QUERCETIN] | 170 |  | 62% |  | 
